One molecule from ChEMBL document CHEMBL3351741, “Fused heterocycles bearing bridgehead nitrogen as potent HIV-1 NNRTIs. Part 2: discovery of novel [1,2,4]Triazolo[1,5-a]pyrimidines using a structure-guided core-refining approach” (Eur J Med Chem, 2014) can be followed below.

Data set [1] can be described thus: Selectivity index, ratio of CC50 for mock-infected human MT4 cells to EC50 for HIV-1 3B infected in human MT4 cells. The format is toxicity, cell-based. Conditions: mock-infected and infected with HIV-1 3B, read-out: Ratio CC50/EC50. Summed up:
(§1)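 MT-4 cells resuspended at 6 × 10⁵ cells/ml, infected with HIV-1 IIIB, RES056 or HIV-2 ROD at 100-300 CCID50, or mock-infected; test compounds added from 10× stocks. After 5 days, viability read by MTT at 540 and 690 nm, median OD of two or three wells. EC50 = 50% protection from cytopathicity; CC50 = 50% viability loss in mock-infected cells; SI = CC50/EC50.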

Data set [2] concerns Human immunodeficiency virus 1. Kind of data set: Antiviral activity against HIV-1 RES056 harboring RT K103N/Y181C double mutant infected in human MT4 cells assessed as protection from viral cytopathicity after 5 days by MTT assay. Conditions: Human immunodeficiency virus 1, RES056, MT4, 120 h. In kind it is functional, organism-based. Summed up:
as §1
In general terms: Cytopathic effects are the visible damage that an infection or toxin causes in cultured cells.

For data set [3], the system named is Human immunodeficiency virus 1. Kind of data set: Antiviral activity against HIV-1 3B infected in human MT4 cells assessed as protection from viral cytopathicity after 5 days by MTT assay. The note with it: Human immunodeficiency virus 1, 3B, MT4, 120 h. In kind it is functional, organism-based. Summed up:
(§2)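 MT-4 cells (6 × 10⁵ cells/ml) infected with HIV-1 IIIB or HIV-2 ROD stock at 100-300 CCID₅₀; compounds added as 10× stocks. After 5 days, viability read by MTT reduction at 540 and 690 nm, using median OD of two or three wells. EC₅₀ is the concentration giving 50% protection from viral cytopathicity.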

The subject of data set [4] is Human immunodeficiency virus 2. Kind of data set: Antiviral activity against HIV-2 ROD infected in human MT4 cells assessed as protection from viral cytopathicity after 5 days by MTT assay. The format is functional, organism-based. Conditions: Human immunodeficiency virus 2, ISOLATE ROD, MT4, 120 h. Summed up:
as §2

The target in data set [5] is Human immunodeficiency virus type 1 reverse transcriptase (Human immunodeficiency virus 1, UniProt Q72547). Description: Inhibition of purified recombinant HIV-1 reverse transcriptase after 1 hr using biotin-labeled dUTP by digoxigenin-peroxidase assay. In outline: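 Kit-based colorimetric ELISA with recombinant wild-type HIV-1 RT, poly(A)·oligo(dT)15 template/primer, dNTPs including digoxigenin- and biotin-labeled dUTP, in lysis buffer ± inhibitor, incubated 1 h at 37 °C. Product captured on streptavidin, detected with anti-DIG-peroxidase and ABTS, absorbance at 405 nm. Several concentrations tested; % inhibition taken relative to the no-inhibitor sample.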

The nature of data set [6]: Cytotoxicity against mock-infected human MT4 cells after 5 days by MTT assay. In kind it is cell-based. In outline:
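Mock-infected MT-4 cells (6 × 10⁵ cells/ml) received culture medium in place of virus and were exposed to compounds added as 10× stocks. After 5 days, viability was read by MTT at 540 and 690 nm, using median OD of two or three wells. CC₅₀ is the concentration cutting viability by 50%. '>' marks the highest concentration tested without cytotoxicity.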
(In general: Tetrazolium assays rely on reduction of a dye to a coloured formazan, in cell work by metabolically active cells.)

The nature of data set [7]: Selectivity index, ratio of CC50 for mock-infected human MT4 cells to EC50 for HIV-1 RES056 harboring RT K103N/Y181C double mutant infected in human MT4 cells. In kind it is toxicity, cell-based. The note with it: read-out: Ratio CC50/EC50. Summed up:
as §1

Data set [8] is described as follows: Selectivity index, ratio of CC50 for mock-infected human MT4 cells to EC50 for HIV-2 ROD infected in human MT4 cells. In kind it is toxicity, cell-based. The note with it: mock-infected and infected with HIV-2 ROD, read-out: Ratio CC50/EC50. Summed up: as §1

Consider `Cc1cc(C#N)cc(C)c1Oc1cc(Nc2ccc(C#N)cc2)nc2ncnn12`, for which the selectivity ratio in data set [1] is 182; in data set [7], less than 1; in data set [8], less than 1. In addition, the half-maximal effective concentration (EC50) (in general, the concentration that produces a half-maximal response) in data set [2] was more than 224 µM; in data set [3], 1.2 µM; in data set [4] it was more than 224 µM. The half-maximal inhibitory concentration (IC50) (as a rule, the point on the concentration scale where inhibition reaches its midpoint) in data set [5] worked out at 0.39 µM. In data set [6], the CC50 (usually the concentration at which the toxic effect on the cells reaches its halfway point) at 120 h was found to be 224 µM.
